Laboratory results published in ChEMBL document CHEMBL1143785, “N/C-4 substituted azetidin-2-ones: synthesis and preliminary evaluation as new class of antimicrobial agents” (2007).
Converted amounts (≈) assume the structure as drawn. The source made the active and inactive calls. No cut-off for these calls is given here.

How the values were obtained:
Assay type in all cases: functional
Salmonella typhi = experiment: Antimicrobial activity against Salmonella typhi at 400 ug/ml after 48 hrs by disc-diffusion assay; details: for inhibition zone (IZ): Salmonella enterica subsp. enterica serovar Typhi; for zone of inhibition at 400 µg/mL: Salmonella enterica, read-out: IZ
Method in brief: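 Disc diffusion. A few colonies were grown in nutrient broth for 2.5 h, then spread evenly on dried agar plates. Sterile 6 mm paper discs impregnated with compound were placed on the surface. Plates were incubated at 37 °C and the inhibition zone diameter in mm was read at 48 h. A DMF-only disc served as the negative control and chloramphenicol as the standard.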

Staphylococcus aureus = experiment: Antimicrobial activity against Staphylococcus aureus at 400 ug/ml after 48 hrs by disc-diffusion assay; details: for zone of inhibition at 400 µg/mL: read-out: IZ
Method in brief: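 Bacteria were grown 2.5 h in nutrient broth and spread evenly over dried agar plates. Sterile 6 mm paper discs were impregnated with 400 µg/mL compound and placed on the inoculated surface. A DMF solvent-only disc served as negative control and chloramphenicol as reference. Plates were incubated at 37 °C and inhibition zone diameter (mm) was read at 48 h.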

Bacillus anthracis = experiment: Antimicrobial activity against Bacillus anthracis at 400 ug/ml after 48 hrs by disc-diffusion assay; details: for zone of inhibition at 400 µg/mL: read-out: IZ
Aspergillus niger = experiment: Antimicrobial activity against Aspergillus niger after 72 hrs by broth dilution assay
Method in brief: (§1)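 Tube broth dilution in Sabouraud's Dextrose medium. Compound was dissolved in DMF and tested over 15.62 to 8000 µg/mL. Tubes were inoculated with fungal culture suspension and incubated at 25 °C for 72 h alongside a control. MIC was taken as the lowest concentration giving no turbidity.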

Candida albicans = experiment: Antimicrobial activity against Candida albicans after 72 hrs by broth dilution assay; method in brief: as §1
Aspergillus fumigatus = experiment: Antimicrobial activity against Aspergillus fumigatus after 72 hrs by broth dilution assay; method in brief: as §1

| SMILES | inhibition zone (IZ) (Salmonella typhi) | zone of inhibition at 400 µg/mL (Staphylococcus aureus) [mm] | inhibition zone (IZ) (Bacillus anthracis) | MIC (Aspergillus niger) | MIC (Candida albicans) | MIC (Aspergillus fumigatus) | zone of inhibition at 400 µg/mL (Salmonella typhi) [mm] | zone of inhibition at 400 µg/mL (Bacillus anthracis) [mm] | inhibition zone (IZ) (Staphylococcus aureus) |
| --- | --- | --- | --- | --- | --- | --- | --- | --- | --- |
| COc1cc([C@@H]2[C@H](Cl)C(=O)N2NC(=O)CC(=O)Nc2ccccc2)ccc1OC(C)=O | inactive | 10 | inactive | 4000 µg/mL (≈ 8.97 mM) | 1000 µg/mL (≈ 2.24 mM) |  |  |  |  |
| O=C(N[C@H](CO)[C@H](O)c1ccc([N+](=O)[O-])cc1)C(Cl)Cl [CHLORAMPHENICOL] |  | 32 |  | inactive | inactive | inactive | 36 | 34 |  |
| O=C1[C@@H](Cl)[C@@H](c2cc(/N=N/c3cccc([N+](=O)[O-])c3)ccc2O)N1c1ccc(Br)cc1 |  | 11 |  | 4000 µg/mL (≈ 7.97 mM) | inactive |  | 8 | 17 |  |
| OC(Cn1cncn1)(Cn1cncn1)c1ccc(F)cc1F [FLUCONAZOLE] | inactive |  | inactive | 2000 µg/mL (≈ 6.53 mM) | 250 µg/mL (≈ 0.816 mM) |  |  |  | inactive |
| COc1cc([C@@H]2[C@H](Cl)C(=O)N2NC(=O)CC(=O)Nc2ccc([N+](=O)[O-])cc2)ccc1OC(C)=O | inactive |  |  | 4000 µg/mL (≈ 8.15 mM) | 1000 µg/mL (≈ 2.04 mM) |  |  | 12 | inactive |
| O=C1[C@@H](Cl)[C@@H](c2cc(/N=N/c3cccc([N+](=O)[O-])c3)ccc2O)N1c1ccc(F)cc1 |  | 29 |  | 500 µg/mL (≈ 1.13 mM) | 62.5 µg/mL (≈ 0.142 mM) |  | 21 | 28 |  |
| COc1cc([C@@H]2[C@H](Cl)C(=O)N2NC(=O)CC(=O)Nc2ccccc2[N+](=O)[O-])ccc1OC(C)=O | inactive | 11 |  | 4000 µg/mL (≈ 8.15 mM) | 2000 µg/mL (≈ 4.07 mM) |  |  | 17 |  |
| O=C1[C@@H](Cl)[C@@H](c2cc(/N=N/c3ccc([N+](=O)[O-])cc3)ccc2O)N1c1ccc(Cl)cc1 |  | 17 |  | 2000 µg/mL (≈ 4.37 mM) | 250 µg/mL (≈ 0.547 mM) | inactive | 10 | 21 |  |
| COc1cc([C@@H]2[C@H](Cl)C(=O)N2NC(=O)CC(=O)Nc2ccc(Cl)cc2)ccc1OC(C)=O |  | 30 |  | 1000 µg/mL (≈ 2.08 mM) | 31.2 µg/mL (≈ 0.0651 mM) |  | 29 | 34 |  |
| O=C1[C@@H](Cl)[C@@H](c2cc(/N=N/c3ccc([N+](=O)[O-])cc3)ccc2O)N1c1ccc(Br)cc1 | inactive |  |  | 4000 µg/mL (≈ 7.97 mM) | 4000 µg/mL (≈ 7.97 mM) | inactive |  | 8 | inactive |
| O=C1[C@@H](Cl)[C@@H](c2cc(/N=N/c3ccc([N+](=O)[O-])cc3)ccc2O)N1c1ccc(F)cc1 | inactive |  |  | 4000 µg/mL (≈ 9.07 mM) | 2000 µg/mL (≈ 4.54 mM) |  |  | 12 | inactive |
| O=C1[C@@H](Cl)[C@@H](c2cc(/N=N/c3cccc([N+](=O)[O-])c3)ccc2O)N1c1ccc(Cl)cc1 |  | 30 |  | 1000 µg/mL (≈ 2.19 mM) | 125 µg/mL (≈ 0.273 mM) |  | 27 | 32 |  |
| COc1cc([C@@H]2[C@H](Cl)C(=O)N2NC(=O)CC(=O)Nc2cccc([N+](=O)[O-])c2)ccc1OC(C)=O |  | 27 |  | 2000 µg/mL (≈ 4.07 mM) | 62.5 µg/mL (≈ 0.127 mM) |  | 31 | 33 |  |
| O=C1[C@@H](Cl)[C@@H](c2cc(/N=N/c3ccc([N+](=O)[O-])cc3)ccc2O)N1c1ccccc1 | inactive | 8 |  | 4000 µg/mL (≈ 9.46 mM) | 2000 µg/mL (≈ 4.73 mM) | inactive |  | 10 |  |
| COc1cc([C@@H]2[C@H](Cl)C(=O)N2NC(=O)CC(=O)Nc2cccc(Cl)c2)ccc1OC(C)=O |  | 26 |  | 2000 µg/mL (≈ 4.16 mM) | 125 µg/mL (≈ 0.26 mM) |  | 17 | 22 |  |
| COc1cc([C@@H]2[C@H](Cl)C(=O)N2NC(=O)CC(=O)Nc2ccccc2Cl)ccc1OC(C)=O | inactive | 12 |  | 1000 µg/mL (≈ 2.08 mM) | 500 µg/mL (≈ 1.04 mM) |  |  | 21 |  |
| O=C1[C@@H](Cl)[C@@H](c2cc(/N=N/c3cccc([N+](=O)[O-])c3)ccc2O)N1c1ccccc1 |  | 24 |  | 4000 µg/mL (≈ 9.46 mM) | 1000 µg/mL (≈ 2.37 mM) |  | 18 | 31 |  |
